Hits are enriched below; roughly 1.3% of the tested compounds scored in any of these assays.
PfG6PD inh – PfG6PD (Plasmodium falciparum) enzyme inhibition; AID 504690; inhibition, % at 20 µM; PfGluPho enzyme, NADPH resazurin-diaphorase fluorescence; hit rate 0.78% among 350,000;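 active means inhibition reaching at least a set limit at 20 µM in the primary screen, cut at about 59% in these data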;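 further: 0% = DMSO wells with substrate and 100% = DMSO wells lacking glucose-6-phosphate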
Diaph inh CS – diaphorase inhibition or chemical oxidation counter-screen; diaphorase resazurin-to-resorufin fluorescence, NADH, 16 min; bacterial (C. kluyveri) enzyme, not human; inhibition, % at 20 µM; hit rate 0.69% among 190,000;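 active means primary screen inhibition at 20 µM above a set limit, cut at about 50% in these data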;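 further: plate controls were DMSO with full reaction for no effect and wells lacking NADH for full effect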
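Benchmarks: positive control wells lacking NADH, neutral wells with DMSO only. System: bacterial diaphorase enzyme (C. kluyveri). Input: 0.14 U/mL diaphorase, enzyme working solution. Detection: resorufin fluorescence, excitation 544 nm, emission 590 nm. Times: 16-min room-temperature incubation before reading.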
HKDC1 inh – inhibitors of human hexokinase HKDC1 | hit rate 0.16% among 340,000 | inhibition, % at 20 µM | AID 493160 | Q2TB90 | recombinant HKDC1, G6PDH/diaphorase resazurin coupled fluorescence;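 active means inhibition above about 35% when tested at 20 µM, limit read from the data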;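 further: plate controls were DMSO wells with enzyme for no effect and DMSO wells lacking enzyme for full effect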
Target sequence (Q2TB90 whole entry, looked up): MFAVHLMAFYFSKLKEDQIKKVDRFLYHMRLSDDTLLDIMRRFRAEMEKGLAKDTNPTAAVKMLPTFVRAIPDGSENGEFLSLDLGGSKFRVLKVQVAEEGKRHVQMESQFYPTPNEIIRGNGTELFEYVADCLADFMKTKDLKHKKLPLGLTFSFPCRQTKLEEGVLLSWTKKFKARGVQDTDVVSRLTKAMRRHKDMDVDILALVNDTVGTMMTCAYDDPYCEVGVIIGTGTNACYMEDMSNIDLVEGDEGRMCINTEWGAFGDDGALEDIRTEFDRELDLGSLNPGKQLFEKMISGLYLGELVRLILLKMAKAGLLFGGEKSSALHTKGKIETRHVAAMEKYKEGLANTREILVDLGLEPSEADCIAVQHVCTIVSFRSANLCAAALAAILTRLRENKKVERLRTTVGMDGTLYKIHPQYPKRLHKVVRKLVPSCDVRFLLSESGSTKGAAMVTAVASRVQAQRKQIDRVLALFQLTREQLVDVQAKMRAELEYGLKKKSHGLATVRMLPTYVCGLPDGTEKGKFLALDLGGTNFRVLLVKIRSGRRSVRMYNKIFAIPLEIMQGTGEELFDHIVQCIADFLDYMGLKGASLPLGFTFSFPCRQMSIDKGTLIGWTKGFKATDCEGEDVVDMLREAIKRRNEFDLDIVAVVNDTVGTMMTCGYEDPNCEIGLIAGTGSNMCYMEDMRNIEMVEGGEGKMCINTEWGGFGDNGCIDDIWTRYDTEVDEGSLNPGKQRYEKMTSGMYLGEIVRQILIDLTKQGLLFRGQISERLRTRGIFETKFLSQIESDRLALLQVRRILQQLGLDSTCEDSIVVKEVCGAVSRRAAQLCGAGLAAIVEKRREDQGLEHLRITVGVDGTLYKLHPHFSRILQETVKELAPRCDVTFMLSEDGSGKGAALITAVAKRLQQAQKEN
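Assay system: recombinant HKDC1 hexokinase; detection: coupled resazurin fluorescence, excitation 525 nm, emission 613 nm; benchmarks: DMSO-plus-enzyme-mix negative control, buffer-substituted positive control; compound dosing: single 20 µM dose; schedule: 90 min at room temperature in dark; also added: glucose plus 1 mM ATP as hexokinase substrates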
G6PDH CS – L. mesenteroides G6PDH inhibition counter-screen | hit rate 0.12% among 200,000 | inhibition, % at 5 µM | AID 1020 | Purified L. mesenteroides G6PDH, diaphorase/resazurin coupled fluorescence, 45 min; in the data active means inhibition above about 50%
PfGluPho conf – PfG6PD inhibition, single-dose confirmed; shares compounds with PfG6PD inh; recombinant PfGluPho, NADPH-diaphorase-resazurin fluorescence; inhibition, % at 20 µM; hit rate 34% among 2,400; AID 504753;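 active means inhibition of at least 50% at 20 µM in any single replicate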;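 further: 0% = DMSO with substrate and 100% = DMSO lacking glucose-6-phosphate substrate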
Diaphorase 10uM – counter-screen for P. falciparum G6PD inhibitors: diaphorase inhibitors, oxidizers. diaphorase-coupled resazurin reduction, fluorescence, NADPH 10 uM. AID 504862. hit rate 39% among 820. shares compounds with PfG6PD inh. inhibition, % at 20 µM;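 active means average inhibition reaching 50% or more with the compound at 20 µM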;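 further: resorufin red fluorescence formed as diaphorase reduces resazurin using NADPH; 0% = DMSO with enzyme and 100% = DMSO without enzyme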
Diaphorase 30uM – counter-screen for P. falciparum G6PD inhibitors: diaphorase inhibitors, oxidizers | shares compounds with PfG6PD inh | Diaphorase/resazurin coupled assay, resorufin fluorescence, 30 uM NADPH | inhibition, % at 20 µM | hit rate 29% among 820 | AID 504863;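 active means inhibition averaging 50% or more, tested at 20 µM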;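 further: 0% = DMSO with enzyme and 100% = DMSO wells lacking diaphorase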
Active calls of the source: *; . = no result shown.

SMILES	PfG6PD inh	Diaph inh CS	HKDC1 inh	G6PDH CS	PfGluPho conf	others
O=C1NC(=O)N(c2ccc3c(c2)OCO3)C(=O)/C1=C/c1ccsc1	28	15	-8	0	.
COC(=O)C1=C(c2ccc(OC(F)(F)F)cc2)C[C@@H]2CC[C@H]1N2C(=O)NCCOc1ccccc1Cl	-4	.	1	.	.
Nc1c(Cl)cc([N+](=O)[O-])cc1Cl	-2	.	1	.	.
C=C[C@@H]1C2=CCOC(=O)C2=CO[C@H]1O[C@@H]1O[C@H](CO)[C@@H](O)[C@H](O)[C@H]1O	0	.	-4	.	.
C[C@H](CO)N1C[C@H](C)[C@@H](CN(C)C(=O)Oc2ccc3ccccc3c2)OCc2cnnn2CCCC1=O	-19	.	.	.	.
Nc1ccc2c3c(cccc13)-c1ccccc1-2	79*	.	7	.	82*	Diaphorase 10uM=-16;Diaphorase 30uM=-8
Cc1cc(C)cc(NC(=O)CCNC(=O)N2C[C@H]3C[C@@H](C2)c2cccc(=O)n2C3)c1	18	.	-3	.	.
Oc1ccccc1Cl	5	.	-3	.	.
O=S1(=O)N(Cc2ccc(F)cc2)CCCN1Cc1ccccc1Cl	2	.	-1	.	.
CCN1C(=O)/C(=C\c2ccc([N+](=O)[O-])s2)C(=O)NC1=S	.	50	.	-1	.
O=C1NC(=O)N(c2ccc3c(c2)OCO3)C(=O)/C1=C/c1cccs1	67*	19	-3	11	45
NC1CCc2cc(O)c(O)cc2C1 (stereo not given)	69*	.	-1	.	76*	Diaphorase 10uM=-2;Diaphorase 30uM=6
Oc1ccc(O)c2c1C1(Cl)C(Cl)=C(Cl)C2(Cl)C1(Cl)Cl	73*	.	-2	.	12
COc1ccc(OC)c(N2C(=O)NC(=O)/C(=C/c3ccc([N+](=O)[O-])s3)C2=O)c1	62*	41	6	16	38
CCCNC(=O)N1[C@H]2CC[C@@H]1C(C(=O)OC)=C(c1ccccc1)C2	5	.	-3	.	.
O=C1C(=O)c2ccccc2-c2ccccc21	117*	24	31	53*	97*	Diaphorase 10uM=88*;Diaphorase 30uM=90*
C=C1C(=O)O[C@@H]2C[C@@H](C)[C@@H]3C=CC(=O)[C@@]3(C)[C@@H](OC(=O)CC(=O)O[C@H]3[C@@H]4C(=C)C(=O)O[C@@H]4C[C@@H](C)[C@@H]4C=CC(=O)[C@]43C)[C@H]12	68*	.	16	.	56*	Diaphorase 10uM=-6;Diaphorase 30uM=-3
CC1CCN(C(CC(=O)c2ccccc2)C(=O)c2ccccc2)CC1 (stereo not given)	94*	.	1	.	0
Nc1ccc(C2(c3ccc(N)cc3)c3ccccc3-c3ccccc32)cc1	-19	7	-1	4	.

Bioassay records deposited in PubChem by Sanford-Burnham Center for Chemical Genomics.
